In ChEMBL document CHEMBL2346505, “Pyranoflavones: a group of small-molecule probes for exploring the active site cavities of cytochrome P450 enzymes 1A1, 1A2, and 1B1” (J Med Chem, 2013):

What was measured:
Format in all cases: ADME
[1] = target: T1, Cytochrome P450 1B1 (Homo sapiens, UniProt Q16678); assay: Inhibition of CYP1B1 (unknown origin)-mediated deethylation of resorufin ethyl ether after 5 mins by spectrofluorimetric analysis
T1 sequence (Q16678 whole entry): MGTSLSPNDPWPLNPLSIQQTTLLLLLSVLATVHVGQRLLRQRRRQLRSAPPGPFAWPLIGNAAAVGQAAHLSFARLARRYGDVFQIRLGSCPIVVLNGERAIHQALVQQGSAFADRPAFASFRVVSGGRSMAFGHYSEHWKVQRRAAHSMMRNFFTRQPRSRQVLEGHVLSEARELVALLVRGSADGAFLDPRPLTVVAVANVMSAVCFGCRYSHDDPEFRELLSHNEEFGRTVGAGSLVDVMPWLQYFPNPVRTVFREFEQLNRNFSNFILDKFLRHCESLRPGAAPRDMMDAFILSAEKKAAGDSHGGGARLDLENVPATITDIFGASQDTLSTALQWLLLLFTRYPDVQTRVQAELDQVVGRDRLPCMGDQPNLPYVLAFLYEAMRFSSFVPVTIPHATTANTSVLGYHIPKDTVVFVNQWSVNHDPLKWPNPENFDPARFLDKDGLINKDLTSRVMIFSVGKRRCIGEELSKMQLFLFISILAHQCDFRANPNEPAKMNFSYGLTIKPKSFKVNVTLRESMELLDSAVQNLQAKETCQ
Outline: (§1)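 Microsomal P450 (final 5 nM) in 0.1 M potassium phosphate pH 7.6 with MgCl2; resorufin ether or coumarin substrate final 5 μM from DMSO stock; inhibitor added in DMSO, DMSO alone for controls. Reaction started with NADPH regenerating system (NADP+, glucose 6-phosphate, G6P dehydrogenase) at 37 °C; product formation followed fluorimetrically as progress curves.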

[2] = system: CYP1A2 / CYP1A1; assay: Selectivity ratio of IC50 for CYP1A2 (unknown origin) to IC50 for CYP1A1 (unknown origin); conditions: human; read-out: Ratio IC50
[3] = target: T2, Cytochrome P450 1A2 (Homo sapiens, UniProt P05177); assay: Inhibition of CYP1A2 (unknown origin)-mediated demethylation of resorufin methyl ether after 5 mins by spectrofluorimetric analysis; outline: as §1
T2 sequence (P05177 whole entry): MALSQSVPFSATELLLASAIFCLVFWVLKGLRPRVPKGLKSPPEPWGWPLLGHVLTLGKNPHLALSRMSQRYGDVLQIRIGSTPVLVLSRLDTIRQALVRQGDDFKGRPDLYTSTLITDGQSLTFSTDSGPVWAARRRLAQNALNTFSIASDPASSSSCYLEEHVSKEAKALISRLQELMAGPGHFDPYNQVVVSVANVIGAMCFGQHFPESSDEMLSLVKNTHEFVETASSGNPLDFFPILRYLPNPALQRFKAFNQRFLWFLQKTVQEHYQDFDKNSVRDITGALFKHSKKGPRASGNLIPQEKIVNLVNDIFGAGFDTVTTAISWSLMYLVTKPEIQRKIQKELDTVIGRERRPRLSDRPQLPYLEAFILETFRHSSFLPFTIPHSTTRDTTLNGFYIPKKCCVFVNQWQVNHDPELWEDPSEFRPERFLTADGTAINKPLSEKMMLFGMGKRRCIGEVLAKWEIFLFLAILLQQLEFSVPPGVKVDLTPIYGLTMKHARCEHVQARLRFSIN

[4] = target: T3, Cytochrome P450 2B1 (Rattus norvegicus, UniProt P00176); assay: Inhibition of CYP2B1 (unknown origin)-mediated depentylation of resorufin pentyl ether after 5 mins by spectrofluorimetric analysis; outline: as §1
T3 sequence (P00176 whole entry): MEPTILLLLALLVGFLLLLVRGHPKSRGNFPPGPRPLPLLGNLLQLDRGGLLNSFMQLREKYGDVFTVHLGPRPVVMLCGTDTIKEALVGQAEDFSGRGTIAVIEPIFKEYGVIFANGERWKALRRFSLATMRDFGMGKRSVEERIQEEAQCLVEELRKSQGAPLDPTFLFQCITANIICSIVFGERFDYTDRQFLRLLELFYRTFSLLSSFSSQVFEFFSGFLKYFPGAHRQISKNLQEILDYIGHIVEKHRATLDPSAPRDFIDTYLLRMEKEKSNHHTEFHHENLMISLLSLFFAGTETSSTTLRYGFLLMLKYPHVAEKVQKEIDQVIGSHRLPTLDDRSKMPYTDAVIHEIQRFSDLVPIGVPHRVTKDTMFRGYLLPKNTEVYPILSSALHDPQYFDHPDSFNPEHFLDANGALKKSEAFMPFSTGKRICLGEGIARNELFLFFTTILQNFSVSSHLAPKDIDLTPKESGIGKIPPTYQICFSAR

[5] = target: T4, Cytochrome P450 2A6 (Homo sapiens, UniProt P11509); assay: Inhibition of CYP2A6 (unknown origin)-mediated coumarin 7-hydroxylation after 5 mins by spectrofluorimetric analysis; outline: as §1
T4 sequence (P11509 whole entry): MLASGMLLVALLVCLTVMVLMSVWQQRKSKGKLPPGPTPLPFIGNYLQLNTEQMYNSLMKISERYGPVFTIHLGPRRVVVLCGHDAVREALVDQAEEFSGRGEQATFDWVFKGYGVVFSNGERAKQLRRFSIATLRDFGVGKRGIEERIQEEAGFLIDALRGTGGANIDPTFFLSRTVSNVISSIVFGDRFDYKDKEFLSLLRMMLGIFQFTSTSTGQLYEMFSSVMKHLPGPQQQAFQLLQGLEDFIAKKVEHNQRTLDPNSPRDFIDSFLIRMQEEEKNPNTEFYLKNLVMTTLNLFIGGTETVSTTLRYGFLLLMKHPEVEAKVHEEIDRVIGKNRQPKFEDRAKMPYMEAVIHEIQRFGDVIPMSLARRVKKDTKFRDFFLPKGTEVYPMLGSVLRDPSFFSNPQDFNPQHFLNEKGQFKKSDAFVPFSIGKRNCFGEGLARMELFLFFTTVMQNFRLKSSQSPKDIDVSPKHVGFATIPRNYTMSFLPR

[6] = target: T5, Cytochrome P450 1A1 (Homo sapiens, UniProt P04798); assay: Inhibition of CYP1A1 (unknown origin)-mediated deethylation of resorufin ethyl ether after 5 mins by spectrofluorimetric analysis; outline: as §1
T5 sequence (P04798 whole entry): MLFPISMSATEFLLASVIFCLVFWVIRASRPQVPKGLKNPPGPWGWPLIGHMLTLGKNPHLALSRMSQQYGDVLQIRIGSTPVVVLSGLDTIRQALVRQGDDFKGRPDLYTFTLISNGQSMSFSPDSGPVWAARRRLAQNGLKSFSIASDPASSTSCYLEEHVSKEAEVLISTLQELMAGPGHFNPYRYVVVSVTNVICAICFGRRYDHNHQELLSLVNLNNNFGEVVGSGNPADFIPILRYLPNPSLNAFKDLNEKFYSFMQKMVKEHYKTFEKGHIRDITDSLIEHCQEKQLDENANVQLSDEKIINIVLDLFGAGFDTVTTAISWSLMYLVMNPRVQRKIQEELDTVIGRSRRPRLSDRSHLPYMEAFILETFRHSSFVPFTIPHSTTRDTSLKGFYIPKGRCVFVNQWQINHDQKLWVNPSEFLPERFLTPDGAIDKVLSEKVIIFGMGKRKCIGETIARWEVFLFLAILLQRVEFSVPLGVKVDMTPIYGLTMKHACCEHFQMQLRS

[7] = target: T6, CYP1A2 (Homo sapiens, UniProt P05177); assay: (§2) Irreversible inhibition of CYP1A2 (unknown origin)-mediated demethylation of resorufin methyl ether after 5 mins by spectrofluorimetric analysis; conditions: human, probe resorufin methyl ether
T6 sequence (P05177 whole entry): T2 sequence (P05177 whole entry)

[8] = target: T2, Cytochrome P450 1A2; assay: as §2
[9] = target: T7, CYP1A1 (Homo sapiens, UniProt P04798); assay: (§3) Irreversible inhibition of CYP1A1 (unknown origin)-mediated deethylation of resorufin ethyl ether after 5 mins by spectrofluorimetric analysis; conditions: human, probe resorufin ethyl ether
T7 sequence (P04798 whole entry): T5 sequence (P04798 whole entry)

[10] = target: T5, Cytochrome P450 1A1; assay: as §3
[11] = system: CYP1B1 over CYP1A1; assay: Selectivity ratio for CYP1B1 (unknown origin) over CYP1A1 (unknown origin); conditions: human
Outline: (§4)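 Ratio of IC50 values from fluorimetric dealkylation assays: resorufin ethyl ether deethylation (1A1, 1B1), resorufin methyl ether demethylation (1A2). Microsomal P450 5 nM final, substrate 5 μM final, 0.1 M potassium phosphate pH 7.6 with MgCl2, NADPH-regenerating system, 37 °C. Inhibitor 0.1–100 μM in DMSO. IC50s from progress curves, three independent experiments.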

[12] = system: CYP1B1 over CYP1A2; assay: Selectivity ratio for CYP1B1 (unknown origin) over CYP1A2 (unknown origin); conditions: human; outline: as §4
[13] = target: T8, CYP1B1 (Homo sapiens, UniProt Q16678); assay: Inhibition of CYP1B1 (unknown origin) dealkylation activity at 0.1 uM after 5 mins by spectrofluorimetric analysis relative to control
T8 sequence (Q16678 whole entry): T1 sequence (Q16678 whole entry)
Outline: (§5)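 Fluorimetric dealkylation of resorufin ether (ethyl for 1A1/1B1, methyl for 1A2) by microsomal P450 (final 5 nM), substrate final 5 μM, in 0.1 M potassium phosphate pH 7.6 with MgCl2 at 37 °C. Reaction started with NADPH regenerating system. Test compound at 0.1 μM in DMSO; activity compared with DMSO-only control.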

[14] = target: T5, Cytochrome P450 1A1; assay: Inhibition of CYP1A1 (unknown origin)-mediated deethylation of resorufin ethyl ether at 0.1 uM after 5 mins by spectrofluorimetric analysis; outline: as §5
[15] = target: T2, Cytochrome P450 1A2; assay: Inhibition of CYP1A2 (unknown origin)-mediated demethylation of resorufin methyl ether at 0.1 uM after 5 mins by spectrofluorimetric analysis; outline: as §5

Row | inhibition (INH) [1] | IC50 [3] | IC50 [4] | IC50 [5] | IC50 [6] | Compound | further results
1 | Active |  | > 25 µM | > 25 µM |  | O=c1cc(-c2ccccc2)oc2cc(O)cc(O)c12 [CHRYSIN] | 
2 | Active |  | > 25 µM | > 25 µM |  | O=c1cc(-c2ccccc2)oc2cc3c(c(O)c12)C=CCO3 | 
3 | Active |  | > 25 µM | > 25 µM | 0.11 µM | O=c1cc(-c2ccccc2)oc2c3c(cc(O)c12)OCC=C3 | 
4 | Active | 0.76 µM | > 25 µM | > 25 µM | 0.15 µM | O=c1cc(-c2ccccc2)oc2ccc3c(c12)C=CCO3 | selectivity ratio [2]: 5
5 | Active | 0.089 µM | > 25 µM | > 25 µM | 0.35 µM | C#CCOc1cc(O)c2c(=O)cc(-c3ccccc3)oc2c1 | 

Second part, the compound before the results:

Row | Compound | inhibition (INH) [1] | IC50 [3] | IC50 [4] | IC50 [5] | IC50 [6] | further results
6 | O=c1cc(-c2ccccc2)oc2ccc3c(c12)OCC=C3 | Active | 1.13 µM | > 25 µM | > 25 µM | 0.32 µM | selectivity ratio [2]: 3.5
7 | C#CCOc1cccc(-c2cc(=O)c3c(O)cccc3o2)c1 | Active |  | 4.08 µM | > 25 µM |  | kinact at 5 min [7]: 0.000367 s⁻¹; Ki [8]: 0.071 µM; kinact at 5 min [9]: 0.00317 s⁻¹; Ki [10]: 0.13 µM
8 | C#CCOc1ccc(-c2cc(=O)c3c(O)cccc3o2)cc1 | Active | > 20 µM | > 25 µM | > 25 µM |  | selectivity ratio [11]: 100; selectivity ratio [12]: > 250; inhibition at 5 min, 0.1 µM [13]: 50%; inhibition (INH) [14]: Not Active; inhibition (INH) [15]: Not Active
9 | O=c1cc(-c2ccc3c(c2)C=CCO3)oc2cccc(O)c12 | Active |  | > 25 µM | > 25 µM |  | 
10 | C#CCOc1ccc(-c2cc(=O)c3c(ccc4ccccc43)o2)cc1 |  | 0.6 µM |  |  | 0.041 µM | selectivity ratio [2]: 5
11 | O=c1cc(-c2cccc3c2OCC=C3)oc2ccccc12 [2'H,4H-[2,8'-BICHROMEN]-4-ONE] | Active |  | 6.29 µM | > 25 µM |  | 
12 | O=c1cc(-c2ccccc2)oc2c3c(ccc12)OCC=C3 | Active |  | > 25 µM | > 25 µM | 0.27 µM | 
13 | O=c1cc(-c2cccc3c2C=CCO3)oc2cccc(O)c12 | Active |  | > 25 µM | > 25 µM |  | 
14 | O=c1cc(-c2ccccc2)oc2c1ccc1ccccc12 [ALPHA-NAPHTHOFLAVONE] | Active |  | 13 µM | > 25 µM | 0.043 µM | 
15 | O=c1cc(-c2ccc3c(c2)C=CCO3)oc2ccccc12 | Active |  | 6.62 µM | > 25 µM |  | 
16 | O=c1cc(-c2ccccc2)oc2ccc3ccccc3c12 [BETA-NAPHTHOFLAVONE] | Active | 0.47 µM | > 25 µM | > 25 µM | 0.054 µM | selectivity ratio [2]: 5
17 | O=c1cc(-c2cccc3c2C=CCO3)oc2ccccc12 [2'H,4H-[2,5'-BICHROMEN]-4-ONE] | Active |  | 7.12 µM | > 25 µM |  | 
18 | O=c1cc(-c2ccc3c(c2)OCC=C3)oc2cccc(O)c12 | Active |  | > 25 µM | > 25 µM |  | 
